Molecular target: T1, Urease subunit alpha/Urease subunit beta (Helicobacter pylori (strain ATCC 700392 / 26695) (Campylobacterpylori), UniProt P69996)
Assay: Inhibition of Helicobacter pylori ATCC 43504 urease-mediated ammonia production preincubated for 1.5 hrs by indophenol method

T1 sequence (P69996 whole entry): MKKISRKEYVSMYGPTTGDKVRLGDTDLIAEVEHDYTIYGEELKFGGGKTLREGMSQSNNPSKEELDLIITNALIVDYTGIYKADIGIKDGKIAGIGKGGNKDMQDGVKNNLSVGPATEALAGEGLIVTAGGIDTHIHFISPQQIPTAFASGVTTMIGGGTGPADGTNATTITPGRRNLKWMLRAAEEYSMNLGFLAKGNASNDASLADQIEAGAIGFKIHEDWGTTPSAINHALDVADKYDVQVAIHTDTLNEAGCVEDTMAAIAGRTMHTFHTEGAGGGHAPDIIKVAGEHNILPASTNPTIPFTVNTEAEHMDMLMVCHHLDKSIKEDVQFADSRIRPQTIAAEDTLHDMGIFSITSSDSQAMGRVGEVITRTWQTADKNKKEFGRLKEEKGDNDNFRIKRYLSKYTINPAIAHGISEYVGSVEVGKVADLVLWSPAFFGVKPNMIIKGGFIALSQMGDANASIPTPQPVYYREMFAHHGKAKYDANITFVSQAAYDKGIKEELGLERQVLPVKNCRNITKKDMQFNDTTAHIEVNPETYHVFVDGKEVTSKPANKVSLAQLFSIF
T1 sequence (P14916 whole entry, further chain): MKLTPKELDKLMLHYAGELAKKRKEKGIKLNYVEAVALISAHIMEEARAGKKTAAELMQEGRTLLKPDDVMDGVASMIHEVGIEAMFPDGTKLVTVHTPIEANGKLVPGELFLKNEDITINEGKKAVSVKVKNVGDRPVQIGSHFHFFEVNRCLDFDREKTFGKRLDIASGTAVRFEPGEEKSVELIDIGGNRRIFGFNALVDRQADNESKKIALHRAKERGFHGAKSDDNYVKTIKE

First: COc1cc(OC)c2c(=O)cc(-c3ccccc3)oc2c1 [CHRYSIN DIMETHYL ETHER]
Second: O=c1cc(-c2ccccc2)oc2cc(O)cc(O)c12 [CHRYSIN]
The IC50 of the first is 7.2-fold higher: 2180 µM for the first, 302 µM for the second.

Going from `COc1ccc(C2COc3cc(O)ccc3C2)cc1` (stereo not given) to `COc1ccc(C2COc3cc(OC)ccc3C2)cc1` (stereo not given), the IC50 rises from 358 µM to 1780 µM (5-fold). The first is the more potent here.

First: Oc1cc(O)c2c(c1)OC(c1ccc(O)c(O)c1)C=C2 (stereo not given)
Second: Oc1cc(O)c2c(c1)OC(c1ccccc1)C=C2 (stereo not given)
The IC50 of the first is 7.5-fold lower: 4.42 µM for the first, 33.2 µM for the second. The first is the more potent here.

Going from `COc1ccc(C2=COc3cc(O)ccc3C2)cc1` to `Oc1ccc(C2=COc3c(ccc(O)c3O)C2)cc1`, the IC50 falls from 86.2 µM to 0.85 µM (100-fold).

Going from `O=C1CC(c2ccc(O)cc2)Oc2cc(O)cc(O)c21` (stereo not given) to `O=c1cc(-c2ccc(O)cc2)oc2cc(O)cc(O)c12` [APIGENIN], the IC50 falls from 328 µM to 138 µM (2.4-fold).

`COc1ccc(C2COc3cc(OC)ccc3C2O)cc1` (stereo not given) and `COc1ccc(-c2coc3cc(OC)ccc3c2=O)cc1` are within 1.5-fold of each other in IC50: 3870 µM for the first, 3530 µM for the second.

First: O=c1c(-c2ccc(O)cc2)coc2cc(O)ccc12 [DAIDZEIN]
Second: COc1ccc(-c2coc3cc(O)ccc3c2=O)cc1 [FORMONONETIN]
The IC50 of the first is 3.6-fold lower: 556 µM for the first, 2000 µM for the second.

First: COc1ccc(C(C)C(=O)c2ccc(OC)cc2O)cc1 (stereo not given)
Second: COc1ccc(C(C)C(=O)c2ccc(O)cc2O)cc1 (stereo not given)
The IC50 of the first is 2.1-fold higher: 2180 µM for the first, 1050 µM for the second.

`COc1ccc(C2CC(O)c3c(OC)c(OC)c(OC)c(OC)c3O2)cc1` (stereo not given) and `COc1ccc(C2C=Cc3c(OC)c(OC)c(OC)c(OC)c3O2)cc1` (stereo not given) are within 1.5-fold of each other in IC50: 4850 µM for the first, 4170 µM for the second.

First: Oc1ccc(C2COc3cc(O)ccc3C2)cc1 (stereo not given)
Second: Oc1cc2c(c(O)c1O)C=CC(c1ccccc1)O2 (stereo not given)
The IC50 of the first is 4.2-fold higher: 92.9 µM for the first, 22.1 µM for the second. The second is the more potent here.

First: O=c1cc(-c2ccccc2)oc2cc(O)c(O)c(O)c12 [BAICALEIN]
Second: O=c1cc(-c2ccc(O)c(O)c2)oc2cc(O)cc(O)c12 [LUTEOLIN]
The IC50 of the first is 8.2-fold higher: 291 µM for the first, 35.4 µM for the second. The second is the more potent here.

Going from `COc1cc(O)c(C(=O)CCc2ccccc2)c(O)c1` to `COc1cc(O)c(C(=O)CCc2ccccc2)c(OC)c1`, the IC50 rises from 978 µM to 1670 µM (1.7-fold).

`COc1ccc(C2=CCc3c(OC)c(OC)c(OC)c(OC)c3O2)cc1` and `COc1ccc(-c2cc(=O)c3c(OC)c(OC)c(OC)c(OC)c3o2)cc1` [TANGERETIN] are within 1.5-fold of each other in IC50: 3790 µM for the first, 4630 µM for the second.

First: O=c1c(O)c(-c2ccc(O)c(O)c2)oc2cc(O)cc(O)c12 [QUERCETIN]
Second: COc1cc(O)c(C(=O)/C=C/c2ccccc2)c(OC)c1 [FLAVOKAWAIN B]
The IC50 of the first is 110-fold lower: 11 µM for the first, 1220 µM for the second.

Molecular target: T1, Urease subunit alpha/Urease subunit beta
Assay: Competitive inhibition of Helicobacter pylori ATCC 43504 urease using urea as substrate by Lineweaver-Burk/Dixon plot analysis
In short: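 Crude urease from H. pylori ATCC 43504, grown 24 h at 37 °C under microaerobic conditions in Brucella broth with 10% heat-inactivated horse serum. Enzyme (10 U) was pre-incubated with inhibitor for 1.5 h at room temperature. Ammonia was read by the indophenol method while urea varied at several inhibitor levels. Ki came from a Lineweaver–Burk slope replot x-intercept or a Dixon plot intersection. Run in triplicate.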

In the case of `Oc1ccc(C2=COc3c(ccc(O)c3O)C2)cc1`, the Ki is reported as 0.641 µM.

Molecular target: Urease subunit alpha/Urease subunit beta (Helicobacter pylori (strain ATCC 700392 / 26695) (Campylobacterpylori)) (UniProt P69996+P14916)
Sequence (P14916 whole entry, looked up): as the sequence (P14916 whole entry, further chain) above
Sequence (P69996 whole entry, looked up): as the sequence (P69996 whole entry) above
Assay: Ratio of acetohydroxamic acid IC50 to compound IC50 for Helicobacter pylori ATCC 43504 urease

`Oc1ccc(C2=COc3c(ccc(O)c3O)C2)cc1` showed a Ratio IC50 of 20.

From ChEMBL document CHEMBL2375294, “Synthesis, structure-activity relationship analysis and kinetics study of reductive derivatives of flavonoids as Helicobacter pylori urease inhibitors” (Eur J Med Chem, 2013)
